Article PMC7231760 (International Journal of Nanomedicine, 2020)

How the values were obtained:
HCV NS3 protease = HCV NS3 protease (Hepatitis C virus, UniProt P27958); test: Anti-HCV NS3 protease assay; assay type: biochemical; conditions: SNPs of total extract and petroleum ether fraction, controls (Table 2)
HCV NS3 helicase = HCV NS3 helicase (Hepatitis C virus genotype 1a, UniProt P27958); test: Anti-HCV NS3 helicase assay; assay type: biochemical
How it was run: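 Test samples were dissolved in DMSO; thioflavin S or 0.8% DMSO served as controls. ATP was added from a 5 mM solution. Fluorescence was read at t0 and after 1 h at 25°C. Ratio_RFU = RFU_t60/RFU_t0, and percent inhibition was calculated.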

HCV NS3 helicase, sequence (P27958 1192-1657 limits assumed): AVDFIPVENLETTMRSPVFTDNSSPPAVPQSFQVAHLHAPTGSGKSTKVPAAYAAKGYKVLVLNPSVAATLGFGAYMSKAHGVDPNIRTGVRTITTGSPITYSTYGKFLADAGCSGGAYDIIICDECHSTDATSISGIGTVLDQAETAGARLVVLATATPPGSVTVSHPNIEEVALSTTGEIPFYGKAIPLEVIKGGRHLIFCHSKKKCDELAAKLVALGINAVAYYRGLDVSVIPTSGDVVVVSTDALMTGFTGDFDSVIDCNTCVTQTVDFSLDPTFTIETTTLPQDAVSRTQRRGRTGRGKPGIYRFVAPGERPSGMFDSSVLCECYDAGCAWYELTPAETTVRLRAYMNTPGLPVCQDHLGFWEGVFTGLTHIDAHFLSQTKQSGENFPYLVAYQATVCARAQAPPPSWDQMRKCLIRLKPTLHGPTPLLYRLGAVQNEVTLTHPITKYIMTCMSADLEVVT
HCV NS3 protease, sequence (P27958 1027-1657): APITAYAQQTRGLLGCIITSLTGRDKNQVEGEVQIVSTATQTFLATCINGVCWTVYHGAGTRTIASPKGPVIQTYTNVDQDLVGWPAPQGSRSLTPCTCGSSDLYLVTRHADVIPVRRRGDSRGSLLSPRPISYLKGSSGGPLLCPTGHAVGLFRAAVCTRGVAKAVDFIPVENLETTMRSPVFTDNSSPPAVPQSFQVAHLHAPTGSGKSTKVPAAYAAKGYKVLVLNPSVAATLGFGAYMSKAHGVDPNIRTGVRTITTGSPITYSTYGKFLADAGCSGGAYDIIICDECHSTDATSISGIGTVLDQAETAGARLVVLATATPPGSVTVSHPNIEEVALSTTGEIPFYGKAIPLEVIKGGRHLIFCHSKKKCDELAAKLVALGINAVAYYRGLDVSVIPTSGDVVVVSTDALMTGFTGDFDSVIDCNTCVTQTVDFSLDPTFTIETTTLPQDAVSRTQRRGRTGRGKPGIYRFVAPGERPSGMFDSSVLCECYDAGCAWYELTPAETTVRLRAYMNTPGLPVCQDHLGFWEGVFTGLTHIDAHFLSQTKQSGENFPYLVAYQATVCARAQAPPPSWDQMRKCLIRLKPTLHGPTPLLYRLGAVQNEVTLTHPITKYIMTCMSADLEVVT

SMILES | IC50 NS3 Protease (HCV NS3 protease) [µg/mL] | IC50 NS3 Helicase (HCV NS3 helicase; SNPs of total extract and petroleum ether fraction, controls (Table 2)) [µg/mL] | IC50 (HCV NS3 helicase) [µM]
O=[N+]([O-])[O-].[Ag+] [AgNO3] | 52.67 ± 0.33 | 77.72 ± 4.57 | 
NC(=O)c1ncn([C@@H]2O[C@H](CO)[C@@H](O)[C@H]2O)n1 [Ribavirin] |  |  | 19.1
